Here are results for twelve compounds from ChEMBL document CHEMBL1155014, “On the antibiotic activity of oxazolomycin” (2008).

What all share (format): functional
Assay [1] deals with Escherichia coli. Kind of assay: Antibacterial activity against Escherichia coli X580 at 4 mg/ml by hole plate method. The conditions noted are these: for zone of inhibition at 4000 µg/mL: read-out: IZ. Summed up: (§1)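 Hole-plate assay on bioassay plates seeded with the test organism. Compounds at 4 mg/ml in 7:3 DMSO/H2O were loaded into wells and incubated overnight at 37 °C. Inhibition zone diameters were then measured.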

Assay [2] has as its system Escherichia coli. Description: Antibacterial activity against Escherichia coli X580 at 4 mg/ml by hole plate method relative to cephalosporin C. The method, boiled down: (§2)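 Hole-plate diffusion: compound solutions at 4 mg/ml (7:3 DMSO/H2O) were placed in wells and incubated overnight at 37 °C. Inhibition zone diameters were measured, and potency was expressed as zone size per mg/ml relative to standards prepared with cephalosporin C.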

Assay [3] has as its system Staphylococcus aureus. Kind of assay: Antibacterial activity against Staphylococcus aureus NCTC 6571 at 4 mg/ml by hole plate method. As to conditions: for zone of inhibition at 4000 µg/mL: read-out: IZ. The method, boiled down:
as §1

For assay [4], the system named is Escherichia coli. Description: Antibacterial activity against Escherichia coli X580 by serial dilution. Summed up:
(§3)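 MIC estimated by serial dilution of compound, each dilution assayed by the hole-plate method (overnight, 37 °C). The end point is the dilution at which no inhibition zone is obtained.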

Assay [5] has as its system Staphylococcus aureus. Description: Antibacterial activity against Staphylococcus aureus NCTC 6571 at 4 mg/ml by hole plate method relative to cephalosporin C. Summed up:
as §2

Assay [6] concerns Staphylococcus aureus. Description: Antibacterial activity against Staphylococcus aureus NCTC 6571 by serial dilution. Summed up: as §3

SMILES strings stand for the structures. Values after ≈ are worked out from the molar mass of the structure shown. Active and inactive are the calls of the source. The rule behind the calls is not given here.

What is called MIC is the least concentration at which growth counts as inhibited. Low values mean greater potency, high ones weaker potency. For the compound `C/C(=C/C=C/c1ccccc1)C(O)C(C)(C)C(N)=O` (centres undefined), the zone of inhibition at 4000 µg/mL in the assay on Escherichia coli [1] is 28 mm; in the assay with Staphylococcus aureus [3], 14 mm. Moreover, the Activity with Escherichia coli [2] was determined as 0.03 millimeter/mg/ml; in the assay on Staphylococcus aureus [5] it was 0.05 millimeter/mg/ml. Further, in the assay on Escherichia coli [4], it took 1000 µg/mL (≈ 3860 µM) to inhibit growth (MIC).
As to `C=CCNC(=O)C(C)(C)C(O)CCCCc1ccccc1` (racemic), the zone of inhibition at 4000 µg/mL in the assay on Escherichia coli [1] was determined as 23 mm; with Staphylococcus aureus [3] it was 17 mm. Moreover, the values for the Activity in the assay with Escherichia coli [2] and in the assay on Staphylococcus aureus [5] were 0.01 millimeter/mg/ml and 0.08 millimeter/mg/ml, respectively. For the same compound, the MIC stood at 500 µg/mL (≈ 1730 µM) in the assay on Escherichia coli [4] and 4000 µg/mL (≈ 13800 µM) against Staphylococcus aureus [6].
As for `CC(C)(C(N)=O)C(O)/C=C/c1ccccc1` (centres undefined), the result with Escherichia coli [1] and with Staphylococcus aureus [3] was inactive.
On to `CC(C)(C(=O)NCc1ccccc1)C(O)c1ccccc1` (centres undefined), for which the zone of inhibition at 4000 µg/mL in the assay with Escherichia coli [1] was determined as 17 mm. For the same compound, in the assay on Escherichia coli [2], the Activity came out at 0.005 millimeter/mg/ml. In the assay on Staphylococcus aureus [3], the result was inactive. For the same compound, inhibition of growth with Escherichia coli [4] (MIC) required 500 µg/mL (≈ 1760 µM).
For `CCCNC(=O)C(C)(C)C(O)c1ccccc1` (centres undefined), the result with Escherichia coli [1] and in the assay with Staphylococcus aureus [3] was inactive.
With `C=CCNC(=O)C(C)(C)C(O)Cc1ccccc1` (centres undefined), the outcome in the assay with Escherichia coli [1] and with Staphylococcus aureus [3] was inactive.
With `C=CCNC(=O)C(C)(C)C1(O)CCCCC1`, the result with Escherichia coli [1] and in the assay on Staphylococcus aureus [3] was inactive.
With `CC(C)(C(=O)NCc1ccc(Br)cc1)C(O)c1ccccc1` (centres undefined), the outcome in the assay on Escherichia coli [1] and with Staphylococcus aureus [3] was inactive.
On to `C#CCNC(=O)C(C)(C)C(O)c1ccccc1` (centres undefined), for which the zone of inhibition at 4000 µg/mL with Escherichia coli [1] is 15 mm. This compound showed an Activity in the assay with Escherichia coli [2] of 0.003 millimeter/mg/ml. Also, the outcome with Staphylococcus aureus [3] was inactive.
As to `C=CCNC(=O)C(C)(C)C(O)c1ccccc1` (racemic), the outcome in the assay with Escherichia coli [1] and in the assay on Staphylococcus aureus [3] was inactive.
Take `C=CCNC(=O)C(C)(C)C(O)CCCCCCC` (centres undefined): in the assay with Escherichia coli [1], the zone of inhibition at 4000 µg/mL was 22 mm. Also, the Activity in the assay with Escherichia coli [2] worked out at 0.01 millimeter/mg/ml. Besides, in the assay with Staphylococcus aureus [3], the result was inactive. Moreover, in the assay with Escherichia coli [4], inhibition of growth (MIC) required 1000 µg/mL (≈ 3920 µM).
In the case of `C=CCNC(=O)C(C)(C)C(O)c1ccccc1/C=C/c1ccccc1` (centres undefined), the values for the zone of inhibition at 4000 µg/mL in the assay on Escherichia coli [1] and in the assay on Staphylococcus aureus [3] were 20 mm and 14 mm, respectively. For the same compound, the Activity with Escherichia coli [2] stood at 0.01 millimeter/mg/ml; with Staphylococcus aureus [5] it was 0.06 millimeter/mg/ml. Also, the MIC with Escherichia coli [4] is 500 µg/mL (≈ 1490 µM).
